From ChEMBL document CHEMBL1121850, “Synthesis of peptide analogues of prothrombin precursor sequence 5-9. Substrate specificity of vitamin K dependent carboxylase” (J Med Chem, 1981) come the findings set out here.

The structures appear in SMILES notation. Numbered stars: 1 amine (or outer) side, 2 acyl side, 3 side chain; on linkers, the order of the positions; unused ones are H or OH. Square brackets hold non-standard residues; d marks the D form. Peptide text beside a SMILES is read from it. * marks the point of attachment. ξ: configuration not given here. Pyrrolidin1yl(2S-Ac) = CC(=O)[C@@H]1CCCN1*; ξF = NC(Cc1ccccc1)C(=O)O; X1 = CO[C@H](CC(C)C)N*; Boc = CC(C)(C)OC(=O)*; CO = O=C([*:1])[*:2]; OtBu = CC(C)(C)O*

Usually Km stands for the concentration of substrate that gives half-maximal velocity.

In one series the target is T1, Vitamin K-dependent gamma-carboxylase (Rattus norvegicus) (UniProt O88496).
T1 sequence (whole entry): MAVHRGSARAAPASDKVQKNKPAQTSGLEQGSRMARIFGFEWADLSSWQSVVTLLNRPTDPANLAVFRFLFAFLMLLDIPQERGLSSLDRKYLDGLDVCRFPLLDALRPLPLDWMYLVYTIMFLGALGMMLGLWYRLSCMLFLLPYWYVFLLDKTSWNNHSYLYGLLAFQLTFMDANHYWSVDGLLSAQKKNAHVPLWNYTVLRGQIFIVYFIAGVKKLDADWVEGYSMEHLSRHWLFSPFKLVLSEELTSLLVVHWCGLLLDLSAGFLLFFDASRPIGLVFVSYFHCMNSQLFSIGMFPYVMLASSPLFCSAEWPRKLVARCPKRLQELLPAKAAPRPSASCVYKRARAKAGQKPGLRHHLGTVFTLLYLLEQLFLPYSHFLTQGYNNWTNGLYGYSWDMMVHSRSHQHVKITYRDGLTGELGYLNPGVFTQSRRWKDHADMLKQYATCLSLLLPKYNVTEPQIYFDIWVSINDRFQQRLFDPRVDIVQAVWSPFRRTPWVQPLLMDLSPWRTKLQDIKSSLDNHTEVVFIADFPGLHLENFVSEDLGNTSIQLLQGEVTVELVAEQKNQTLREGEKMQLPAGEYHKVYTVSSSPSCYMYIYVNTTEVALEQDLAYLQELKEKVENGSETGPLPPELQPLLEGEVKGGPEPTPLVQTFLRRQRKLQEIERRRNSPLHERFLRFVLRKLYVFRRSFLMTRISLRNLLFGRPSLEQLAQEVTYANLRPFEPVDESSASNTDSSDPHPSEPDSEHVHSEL
Nature of the series: Relative activity for […] rat liver vitamin K dependent carboxylase mediated carboxylation of pentapeptide at 1 mM. The format is functional, tissue-based. The method, boiled down: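 Carboxylase source was Triton-solubilized liver microsomes from vitamin K-deficient rats, pellets KCl-washed. Peptide at 1 mM was incubated with NaH¹⁴CO₃ and vitamin K-H₂ (in ethanol) at 17 °C for 10–20 min. Read-out was ¹⁴CO₂ in TCA-soluble material, with the ethanol-only background subtracted. Activity is given as % of the 1 mM reference pentapeptide on the same preparation; duplicate incubations.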
In the case of `CC(C)C[C@H](NC(=O)[C@H](CO)NC(=O)[C@H](CCC(=O)O)NC(=O)[C@H](CC(C)C)NC(=O)[C@H](C)NC(=O)[C@H](CCC(=O)O)NC(=O)[C@@H](N)Cc1ccccc1)C(=O)O` (H-FEALESL-OH), the Relative activity is 6%.

With `CC(C)C[C@H](NC(=O)[C@H](CCC(=O)O)NC(=O)[C@H](CCC(=O)O)NC(=O)[C@H](C)NC(=O)[C@@H](N)Cc1ccccc1)C(=O)O` (H-FAEEL-OH), the Relative activity came out at 72%.

Take `CCC(=O)N[C@@H](Cc1ccccc1)C(=O)N[C@@H](CC(C)C)C(=O)N[C@@H](CCC(=O)O)C(=O)N[C@@H](CCC(=O)O)C(=O)N[C@@H](CC(C)C)C(=O)O` (HELM PEPTIDE1{[CCC(=O)[*:2]].F.L.E.E.L}$$$$V2.0): the Relative activity worked out at 149%.

For the compound `COC(=O)[C@H](CC(C)C)NC(=O)[C@H](CCC(=O)O)NC(=O)[C@H](CCC(=O)O)NC(=O)CNC(=O)[C@H](Cc1ccccc1)NC(=O)OC(C)(C)C` (HELM PEPTIDE1{[CC(C)(C)OC(=O)[*:2]].F.G.E.E.L.[CO[*:1]]}$$$$V2.0), the Relative activity was 25%.

As to `CC(C)C[C@H](NC(=O)[C@H](CCC(=O)O)NC(=O)[C@H](CCC(=O)O)NC(=O)CNC(=O)[C@@H](N)Cc1ccccc1)C(=O)O` (H-FGEEL-OH), the Relative activity was found to be 4%.

Turning to `COC(=O)[C@H](CC(C)C)NC(=O)[C@H](CCC(=O)O)NC(=O)[C@H](CCC(=O)O)NC(=O)[C@H](C)NC(=O)OC(C)(C)C` (HELM PEPTIDE1{[CC(C)(C)OC(=O)[*:2]].A.E.E.L.[CO[*:1]]}$$$$V2.0), the Relative activity stood at 19%.

Consider `CC(C)C[C@H](NC(=O)[C@H](CCC(=O)O)NC(=O)[C@H](CCC(=O)O)NC(=O)[C@H](CC(C)C)NC(=O)[C@H](Cc1ccccc1)NC(=O)c1ccccc1)C(=O)O` (HELM PEPTIDE1{[O=C(c1ccccc1)[*:2]].F.L.E.E.L}$$$$V2.0), for which the Relative activity was 27%.

Take `COC(=O)[C@@H](CC(C)C)NC(=O)[C@H](CCC(=O)O)NC(=O)[C@H](CCC(=O)O)NC(=O)[C@H](CC(C)C)NC(=O)OC(C)(C)C`: the Relative activity is 77%.

`COC(=O)NC(=O)[C@H](CC(C)C)NC(=O)[C@H](CC(=O)O)NC(=O)C(CC(=O)O)NC(=O)OC(C)(C)C` (stereo partly drawn): the Relative activity was below 1%.

In the case of `COC(=O)[C@H](CC(C)C)NC(=O)[C@@H](CCC(=O)O)NC(=O)[C@H](CCC(=O)O)NC(=O)[C@H](CC(C)C)NC(=O)[C@H](Cc1ccccc1)NC(=O)OC(C)(C)C`, the Relative activity is below 1%.

`CC(C)(C)OC(=O)N[C@H](CCC(=O)O)C(=O)OCc1ccccc1`: the Relative activity was determined as 5%.

On to `COC(=O)[C@H](CC(C)C)NC(=O)[C@H](CCC(=O)O)NC(=O)[C@@H](CCC(=O)O)NC(=O)[C@H](CC(C)C)NC(=O)[C@H](Cc1ccccc1)NC(=O)OC(C)(C)C`, for which the Relative activity is below 1%.

With `COC(=O)[C@H](CC(C)C)NC(=O)[C@@H](CCC(=O)O)NC(=O)[C@@H](CCC(=O)O)NC(=O)[C@H](CC(C)C)NC(=O)[C@H](Cc1ccccc1)NC(=O)OC(C)(C)C`, the Relative activity is below 1%.

Consider `CC(C)C[C@H](NC(=O)[C@H](CCC(=O)O)NC(=O)[C@H](CC(C)C)NC(=O)[C@H](CCC(=O)O)NC(=O)[C@H](Cc1ccccc1)NC(=O)O)C(=O)O` (HELM PEPTIDE1{[O=C(O)[*:2]].F.E.L.E.L}$$$$V2.0), for which the Relative activity is below 1%.

Turning to `COC(=O)[C@H](CC(C)C)NC(=O)[C@H](CCC(=O)O)NC(=O)[C@H](CCC(=O)O)NC(=O)OC(C)(C)C`, the Relative activity worked out at 107%.

With `COC(=O)NC(=O)[C@H](CC(C)C)NC(=O)[C@H](CCC(=O)O)NC(=O)C(CCSC)NC(=O)CC(C)C` (stereo partly drawn), the Relative activity was determined as 6%.

Take `COC(=O)[C@@H](CC(C)C)NC(=O)[C@H](CCC(=O)O)NC(=O)[C@H](CCC(=O)O)NC(=O)[C@@H](CC(C)C)NC(=O)OC(C)(C)C`: the Relative activity came to 19%.

In the case of `COC(=O)NC(=O)[C@H](CC(C)C)NC(=O)[C@H](CCC(=O)O)NC(=O)C(CCC(=O)O)NC(=O)OC(C)(C)C` (stereo partly drawn), the Relative activity is below 1%.

Take `CO[C@@H](CC(C)C)NC(=O)[C@@H](CCC(=O)O)NC(=O)OC(C)(C)C`: the Relative activity is below 1%.

Regarding `COC(=O)[C@@H](CC(C)C)NC(=O)[C@H](CCC(=O)O)NC(=O)[C@H](CCC(=O)O)NC(=O)OC(C)(C)C`, the Relative activity was determined as 19%.

Turning to `COC(=O)[C@H](CCC(=O)O)NC(=O)[C@H](C)NC(=O)[C@H](CCC(=O)O)NC(=O)[C@H](CC(C)C)NC(=O)OC(C)(C)C` (HELM PEPTIDE1{[CC(C)(C)OC(=O)[*:2]].L.E.A.E.[CO[*:1]]}$$$$V2.0), the Relative activity is 46%.

In the case of `COC(=O)[C@H](CC(C)C)NC(=O)[C@H](CCC(=O)O)NC(=O)[C@H](CCC(=O)O)NC(=O)CNC(=O)OC(C)(C)C` (HELM PEPTIDE1{[CC(C)(C)OC(=O)[*:2]].G.E.E.L.[CO[*:1]]}$$$$V2.0), the Relative activity amounted to 6%.

Regarding `COC(=O)[C@H](CCC(=O)O)NC(=O)[C@H](C)NC(=O)[C@H](CCC(=O)O)NC(=O)[C@H](CC(C)C)NC(=O)N1CCC[C@H]1C(C)=O` ({Pyrrolidin1yl(2S-Ac)-CO}-LEAE-OMe), the Relative activity is 25%.

Consider `COC(=O)NC(=O)[C@H](CC(C)C)NC(=O)[C@H](CC(=O)O)NC(=O)C(CCC(=O)O)NC(=O)OC(C)(C)C` (stereo partly drawn), for which the Relative activity is 11%.

For `COC(=O)NC(=O)[C@H](CC(C)C)NC(=O)[C@H](CCCC(=O)O)NC(=O)C(CCCC(=O)O)NC(=O)OC(C)(C)C` (stereo partly drawn), the Relative activity was below 1%.

For `CC(C)C[C@H](NC(=O)[C@H](CCC(=O)O)NC(=O)[C@@H](CCC(=O)O)NC(=O)[C@H](CC(C)C)NC(=O)[C@@H](N)Cc1ccccc1)C(=O)O`, the Relative activity was 100%.

`CC(C)(C)OC(=O)N[C@H](CCC(=O)O)C(=O)NCc1ccccc1`: the Relative activity was below 1%.

In the case of `CC(C)C[C@H](NC(=O)[C@H](CCC(=O)O)NC(=O)[C@H](CCC(=O)O)NC(=O)[C@@H](N)CC(C)C)C(=O)O` (H-LEEL-OH), the Relative activity was found to be 8%.

Regarding `COC(=O)[C@H](CC(C)C)NC(=O)[C@H](CCC(=O)O)NC(=O)[C@@H](CCC(=O)O)NC(=O)OC(C)(C)C`, the Relative activity is below 1%.

As to `COC(=O)[C@H](CC(C)C)NC(=O)[C@H](CCC(=O)O)NC(=O)[C@H](CCC(=O)O)NC(=O)[C@@H](CC(C)C)NC(=O)OC(C)(C)C`, the Relative activity was found to be 55%.

`COC(=O)[C@H](CC(C)C)NC(=O)[C@@H](CCC(=O)O)NC(=O)[C@@H](CCC(=O)O)NC(=O)OC(C)(C)C`: the Relative activity was below 1%.

Turning to `COC(=O)[C@H](CCC(=O)O)NC(=O)[C@H](C)NC(=O)[C@H](CCC(=O)O)NC(=O)[C@H](CC(C)C)NC(=O)N1CCC[C@H]1C(=O)OC(C)(C)C` ({OtBu-Pro-CO}-LEAE-OMe), the Relative activity turned out to be 19%.

As to `COC(=O)[C@H](CC(C)C)NC(=O)[C@@H](CCC(=O)O)NC(=O)[C@H](CCC(=O)O)NC(=O)OC(C)(C)C`, the Relative activity was below 1%.

Consider `CO[C@H](CC(C)C)NC(=O)[C@H](CCC(=O)O)NC(=O)[C@H](CCC(=O)O)NC(=O)[C@H](CC(C)C)NC(=O)OC(C)(C)C`, for which the Relative activity was found to be 77%.

As to `COC(=O)NC(=O)[C@H](CC(C)C)NC(=O)[C@H](CCC(=O)O)NC(=O)C(CC(=O)O)NC(=O)OC(C)(C)C` (stereo partly drawn), the Relative activity worked out at 11%.

With `CO[C@H](CC(C)C)NC(=O)[C@H](CCC(=O)O)NC(=O)[C@H](CCC(=O)O)NC(=O)[C@H](CC(C)C)NC(=O)C(Cc1ccccc1)NC(=O)OC(C)(C)C` (stereo partly drawn) (Boc-[ξF]LEE-X1), the Relative activity was 24%.

For `COC(=O)NC(=O)[C@H](CCC(=O)O)NC(=O)[C@H](C)NC(=O)[C@H](CCC(=O)O)NC(=O)OC(C)(C)C`, the Relative activity came to 4%.

System in the next series: not listed separately
As to the kind of experiment: Michaelis constant was determined. The format is ADME.
Take `CC(C)C[C@H](NC(=O)[C@H](CCC(=O)O)NC(=O)[C@@H](CCC(=O)O)NC(=O)[C@H](CC(C)C)NC(=O)[C@@H](N)Cc1ccccc1)C(=O)O`: the Km was 4 mM.
